Legend:
[1] = target: 5-hydroxytryptamine receptor 2B (Homo sapiens) (UniProt P41595); experiment: Inhibition of 5-HT2B receptor (unknown origin) at 10 uM relative to control
[2] = target: Muscarinic acetylcholine receptor M3 (Homo sapiens) (UniProt P20309); experiment: Inhibition of muscarinergic M3 receptor (unknown origin) at 10 uM relative to control
[3] = target: T1, Alpha-2C adrenergic receptor (Homo sapiens) (UniProt P18825); experiment: Inhibition of adrenergic alpha-2C receptor (unknown origin) at 10 uM relative to control
T1 sequence (whole entry): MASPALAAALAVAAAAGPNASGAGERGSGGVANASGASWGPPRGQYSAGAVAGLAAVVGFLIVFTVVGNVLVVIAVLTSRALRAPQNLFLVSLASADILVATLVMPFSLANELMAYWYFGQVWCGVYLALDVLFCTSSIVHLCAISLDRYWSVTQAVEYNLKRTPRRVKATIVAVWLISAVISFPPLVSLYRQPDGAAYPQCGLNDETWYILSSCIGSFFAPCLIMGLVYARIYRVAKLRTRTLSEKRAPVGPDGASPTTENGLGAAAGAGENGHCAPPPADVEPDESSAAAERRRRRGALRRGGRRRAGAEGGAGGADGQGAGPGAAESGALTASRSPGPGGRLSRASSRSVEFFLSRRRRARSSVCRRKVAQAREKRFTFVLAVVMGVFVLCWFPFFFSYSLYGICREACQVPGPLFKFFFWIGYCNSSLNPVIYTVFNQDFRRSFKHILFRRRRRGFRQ

[4] = Toxicity in ip dosed albino Sprague-Dawley rat assessed as behavioral changes measured at 0.25 to 4 hrs; format: organism-based; details: in vivo
Method in brief: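 Male albino Sprague-Dawley rats given compound intraperitoneally or orally (NINDS ASP); neurological impairment judged from behavioral toxicity effects. Preset screening doses (e.g., 30 mg/kg); for adequately active compounds, TD50 (mg/kg, 95% confidence intervals) derived from dose–effect data at time of peak effect.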

[5] = target: Histamine H1 receptor (Homo sapiens) (UniProt P35367); experiment: Inhibition of histamine H1 receptor (unknown origin) at 10 uM relative to control
[6] = target: T2, Muscarinic acetylcholine receptor M2 (Homo sapiens) (UniProt P08172); experiment: Inhibition of muscarinergic M2 receptor (unknown origin) at 10 uM relative to control
T2 sequence (whole entry): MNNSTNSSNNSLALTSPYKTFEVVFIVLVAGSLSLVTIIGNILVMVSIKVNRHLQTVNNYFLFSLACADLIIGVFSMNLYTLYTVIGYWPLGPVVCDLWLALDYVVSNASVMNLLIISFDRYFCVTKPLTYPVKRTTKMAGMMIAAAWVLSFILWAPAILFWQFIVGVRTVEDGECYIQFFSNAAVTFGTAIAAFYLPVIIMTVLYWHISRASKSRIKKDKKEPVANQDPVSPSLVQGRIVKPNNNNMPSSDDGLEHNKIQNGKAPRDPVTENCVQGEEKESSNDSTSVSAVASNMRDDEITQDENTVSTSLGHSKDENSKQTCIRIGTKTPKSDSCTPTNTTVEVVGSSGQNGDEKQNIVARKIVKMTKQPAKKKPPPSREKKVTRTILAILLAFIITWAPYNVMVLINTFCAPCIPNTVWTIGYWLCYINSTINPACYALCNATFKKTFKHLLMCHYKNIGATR

[7] = target: D(1A) dopamine receptor (Homo sapiens) (UniProt P21728); experiment: Inhibition of dopaminergic D1 receptor (unknown origin) at 10 uM relative to control
[8] = target: Translocator protein (Homo sapiens) (UniProt P30536); experiment: Inhibition of PBR (unknown origin) at 10 uM relative to control
[9] = Solubility of the compound in water at 300 uM; format: physicochemical
Method in brief: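 Hydrochloride salts checked for dissolution in water at 300 µM.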

[10] = target: Histamine H2 receptor (Homo sapiens) (UniProt P25021); experiment: Inhibition of histamine H2 receptor (unknown origin) at 10 uM relative to control
Homo sapiens = species on record: Homo sapiens; experiment: Inhibition of sigma-2 receptor (unknown origin) at 10 uM relative to control
[11] = target: 5-hydroxytryptamine receptor 7 (Homo sapiens) (UniProt P34969); experiment: Inhibition of 5-HT7 receptor (unknown origin) at 10 uM relative to control
[12] = target: Sodium-dependent dopamine transporter (Homo sapiens) (UniProt Q01959); experiment: Inhibition of DAT (unknown origin) at 10 uM relative to control
[13] = target: Sodium-dependent serotonin transporter (Homo sapiens) (UniProt P31645); experiment: Inhibition of SERT (unknown origin) at 10 uM relative to control
[14] = target: Sodium-dependent noradrenaline transporter (Homo sapiens) (UniProt P23975); experiment: Inhibition of NET (unknown origin) at 10 uM relative to control
[15] = target: T3, D(4) dopamine receptor (Homo sapiens) (UniProt P21917); experiment: Inhibition of dopaminergic D4 receptor (unknown origin) at 10 uM relative to control
T3 sequence (whole entry): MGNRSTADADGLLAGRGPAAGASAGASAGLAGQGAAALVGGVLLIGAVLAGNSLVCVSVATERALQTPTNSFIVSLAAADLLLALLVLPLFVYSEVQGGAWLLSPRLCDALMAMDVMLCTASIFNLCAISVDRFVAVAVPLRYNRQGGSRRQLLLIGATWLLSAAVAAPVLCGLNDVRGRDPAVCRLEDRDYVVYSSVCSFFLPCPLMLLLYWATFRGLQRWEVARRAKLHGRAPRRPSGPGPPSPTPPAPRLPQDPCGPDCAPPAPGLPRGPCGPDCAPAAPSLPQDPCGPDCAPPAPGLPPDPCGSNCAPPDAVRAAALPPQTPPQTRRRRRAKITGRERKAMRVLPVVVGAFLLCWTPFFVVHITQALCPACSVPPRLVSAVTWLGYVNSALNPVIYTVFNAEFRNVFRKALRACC

Mus musculus = experiment: Anticonvulsant activity in ip dosed albino CF-1 mouse assessed as protection against maximal electroshock-induced seizures measured at 0.25 hrs; format: functional; details: albino CF-1, ip
Method in brief: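 Screened under the NINDS ASP in male albino Carworth Farms No. 1 mice (ip) or male albino Sprague-Dawley rats (ip or po), using MES, 6 Hz (32 mA) and subcutaneous pentylenetetrazol seizure tests. Initial qualitative tests used preset doses (e.g., 30, 50, 100 mg/kg). ED50 values with 95% confidence intervals came from dose–response data collected at the time of peak effect.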

Sequence of Histamine H1 receptor (Homo sapiens) (P35367 whole entry): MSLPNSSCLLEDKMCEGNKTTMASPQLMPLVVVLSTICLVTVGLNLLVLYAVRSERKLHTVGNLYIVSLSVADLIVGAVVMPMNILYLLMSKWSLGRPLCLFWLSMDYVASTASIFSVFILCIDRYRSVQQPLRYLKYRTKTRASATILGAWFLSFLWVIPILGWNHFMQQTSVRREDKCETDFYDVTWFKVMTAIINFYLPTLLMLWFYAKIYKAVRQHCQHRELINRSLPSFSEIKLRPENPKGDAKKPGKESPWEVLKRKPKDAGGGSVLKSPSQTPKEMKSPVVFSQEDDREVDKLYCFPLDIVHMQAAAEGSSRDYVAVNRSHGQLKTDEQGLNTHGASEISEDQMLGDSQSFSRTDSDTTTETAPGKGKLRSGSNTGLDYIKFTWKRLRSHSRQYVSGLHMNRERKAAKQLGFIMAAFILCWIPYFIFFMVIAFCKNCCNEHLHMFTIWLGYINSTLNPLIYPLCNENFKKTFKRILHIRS
Sequence of 5-hydroxytryptamine receptor 2B (Homo sapiens) (P41595 whole entry): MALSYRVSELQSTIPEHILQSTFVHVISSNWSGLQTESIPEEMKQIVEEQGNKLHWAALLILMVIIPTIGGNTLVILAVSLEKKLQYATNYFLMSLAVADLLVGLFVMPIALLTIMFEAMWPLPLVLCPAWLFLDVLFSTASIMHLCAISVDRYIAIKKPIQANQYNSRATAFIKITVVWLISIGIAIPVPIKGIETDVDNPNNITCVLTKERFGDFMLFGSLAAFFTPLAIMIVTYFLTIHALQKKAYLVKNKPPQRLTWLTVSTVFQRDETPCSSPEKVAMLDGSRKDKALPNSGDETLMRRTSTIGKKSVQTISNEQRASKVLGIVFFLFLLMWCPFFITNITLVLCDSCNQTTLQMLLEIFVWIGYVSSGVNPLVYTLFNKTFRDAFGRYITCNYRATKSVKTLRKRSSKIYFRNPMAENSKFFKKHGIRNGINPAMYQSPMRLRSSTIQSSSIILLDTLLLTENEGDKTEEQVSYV
Sequence of D(1A) dopamine receptor (Homo sapiens) (P21728 whole entry): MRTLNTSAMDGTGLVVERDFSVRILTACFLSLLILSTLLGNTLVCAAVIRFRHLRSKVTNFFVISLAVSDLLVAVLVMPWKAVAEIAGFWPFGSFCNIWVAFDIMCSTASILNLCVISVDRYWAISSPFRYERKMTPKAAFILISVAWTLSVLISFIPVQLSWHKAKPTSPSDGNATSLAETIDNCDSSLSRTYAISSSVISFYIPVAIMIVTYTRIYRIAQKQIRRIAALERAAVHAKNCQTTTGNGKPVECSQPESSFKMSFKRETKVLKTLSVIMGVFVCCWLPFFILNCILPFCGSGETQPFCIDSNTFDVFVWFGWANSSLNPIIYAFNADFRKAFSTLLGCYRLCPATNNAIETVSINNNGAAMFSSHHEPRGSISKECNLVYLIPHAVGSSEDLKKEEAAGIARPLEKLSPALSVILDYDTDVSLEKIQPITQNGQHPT
Sequence of Histamine H2 receptor (Homo sapiens) (P25021 whole entry): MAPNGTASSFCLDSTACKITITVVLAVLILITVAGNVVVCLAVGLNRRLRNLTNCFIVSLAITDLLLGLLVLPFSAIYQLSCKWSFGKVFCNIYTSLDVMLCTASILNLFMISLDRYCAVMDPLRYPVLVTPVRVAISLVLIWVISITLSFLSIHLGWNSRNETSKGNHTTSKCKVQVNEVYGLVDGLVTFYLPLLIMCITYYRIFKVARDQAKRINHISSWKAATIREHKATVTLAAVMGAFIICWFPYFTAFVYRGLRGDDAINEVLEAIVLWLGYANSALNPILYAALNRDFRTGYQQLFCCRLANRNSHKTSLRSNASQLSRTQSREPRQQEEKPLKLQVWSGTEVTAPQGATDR
Sequence of Sodium-dependent noradrenaline transporter (Homo sapiens) (P23975 whole entry): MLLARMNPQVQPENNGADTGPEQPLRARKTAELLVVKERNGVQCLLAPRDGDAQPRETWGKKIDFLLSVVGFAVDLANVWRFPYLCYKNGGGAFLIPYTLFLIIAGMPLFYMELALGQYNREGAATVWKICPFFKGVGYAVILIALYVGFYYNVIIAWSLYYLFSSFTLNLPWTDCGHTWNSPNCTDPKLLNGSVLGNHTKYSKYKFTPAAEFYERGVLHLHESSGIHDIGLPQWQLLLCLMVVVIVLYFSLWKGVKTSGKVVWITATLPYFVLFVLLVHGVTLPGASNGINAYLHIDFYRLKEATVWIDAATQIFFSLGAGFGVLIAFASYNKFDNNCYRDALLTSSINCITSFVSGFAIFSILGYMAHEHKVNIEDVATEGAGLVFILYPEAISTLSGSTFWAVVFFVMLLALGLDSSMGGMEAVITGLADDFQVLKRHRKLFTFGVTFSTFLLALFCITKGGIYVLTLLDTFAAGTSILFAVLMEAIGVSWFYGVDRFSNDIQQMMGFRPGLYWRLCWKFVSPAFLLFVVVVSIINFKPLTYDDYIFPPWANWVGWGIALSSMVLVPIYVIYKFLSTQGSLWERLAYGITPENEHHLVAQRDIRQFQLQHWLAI
Sequence of Sodium-dependent dopamine transporter (Homo sapiens) (Q01959 whole entry): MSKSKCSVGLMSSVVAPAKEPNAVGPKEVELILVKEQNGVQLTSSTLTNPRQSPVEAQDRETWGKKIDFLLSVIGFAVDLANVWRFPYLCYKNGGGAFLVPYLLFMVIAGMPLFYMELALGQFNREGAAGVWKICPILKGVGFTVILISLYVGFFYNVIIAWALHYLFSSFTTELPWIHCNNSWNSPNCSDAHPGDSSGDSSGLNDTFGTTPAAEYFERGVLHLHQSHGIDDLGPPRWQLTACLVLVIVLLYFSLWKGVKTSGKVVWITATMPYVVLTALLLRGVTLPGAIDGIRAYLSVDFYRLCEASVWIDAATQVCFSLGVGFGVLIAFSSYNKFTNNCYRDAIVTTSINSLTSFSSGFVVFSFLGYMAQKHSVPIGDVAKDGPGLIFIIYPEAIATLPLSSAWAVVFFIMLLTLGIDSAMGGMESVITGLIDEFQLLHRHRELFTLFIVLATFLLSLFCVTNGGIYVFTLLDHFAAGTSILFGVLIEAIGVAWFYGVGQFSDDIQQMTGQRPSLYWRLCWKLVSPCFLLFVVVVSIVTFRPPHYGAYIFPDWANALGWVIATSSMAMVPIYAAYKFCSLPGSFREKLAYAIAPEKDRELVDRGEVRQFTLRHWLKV
Sequence of Translocator protein (Homo sapiens) (P30536 whole entry): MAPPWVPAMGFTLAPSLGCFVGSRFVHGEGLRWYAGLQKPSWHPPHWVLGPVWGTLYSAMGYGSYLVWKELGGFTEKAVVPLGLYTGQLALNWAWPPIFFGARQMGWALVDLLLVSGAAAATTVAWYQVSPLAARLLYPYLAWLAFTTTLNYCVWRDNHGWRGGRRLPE
Sequence of 5-hydroxytryptamine receptor 7 (Homo sapiens) (P34969 whole entry): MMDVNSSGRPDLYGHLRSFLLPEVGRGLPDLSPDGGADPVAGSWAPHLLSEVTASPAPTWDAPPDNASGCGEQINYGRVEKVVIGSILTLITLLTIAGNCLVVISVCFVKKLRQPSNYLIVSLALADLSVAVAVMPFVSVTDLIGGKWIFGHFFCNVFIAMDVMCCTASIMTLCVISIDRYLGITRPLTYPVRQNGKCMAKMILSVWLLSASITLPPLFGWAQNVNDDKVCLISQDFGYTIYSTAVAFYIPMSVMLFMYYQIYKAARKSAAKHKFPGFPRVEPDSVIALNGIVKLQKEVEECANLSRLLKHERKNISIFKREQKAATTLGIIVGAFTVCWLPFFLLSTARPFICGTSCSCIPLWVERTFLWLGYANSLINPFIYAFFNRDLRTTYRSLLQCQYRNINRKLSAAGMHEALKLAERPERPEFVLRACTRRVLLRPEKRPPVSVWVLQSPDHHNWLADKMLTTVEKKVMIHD
Sequence of Muscarinic acetylcholine receptor M3 (Homo sapiens) (P20309 whole entry, looked up): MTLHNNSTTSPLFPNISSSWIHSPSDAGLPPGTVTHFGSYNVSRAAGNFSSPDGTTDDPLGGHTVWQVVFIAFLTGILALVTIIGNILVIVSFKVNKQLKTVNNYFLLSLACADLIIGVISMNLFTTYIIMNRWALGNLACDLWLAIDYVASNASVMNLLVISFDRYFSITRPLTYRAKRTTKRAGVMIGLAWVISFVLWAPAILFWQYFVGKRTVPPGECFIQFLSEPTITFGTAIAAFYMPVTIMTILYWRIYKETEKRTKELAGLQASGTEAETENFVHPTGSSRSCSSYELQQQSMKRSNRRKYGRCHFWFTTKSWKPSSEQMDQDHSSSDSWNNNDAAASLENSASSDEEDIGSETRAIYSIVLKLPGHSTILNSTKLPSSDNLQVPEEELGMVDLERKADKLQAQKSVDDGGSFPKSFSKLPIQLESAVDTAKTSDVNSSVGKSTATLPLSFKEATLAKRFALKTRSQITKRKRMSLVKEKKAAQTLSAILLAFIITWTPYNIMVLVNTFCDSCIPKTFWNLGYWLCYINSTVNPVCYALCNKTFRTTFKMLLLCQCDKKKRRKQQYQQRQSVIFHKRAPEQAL
Sequence of Sodium-dependent serotonin transporter (Homo sapiens) (P31645 whole entry, looked up): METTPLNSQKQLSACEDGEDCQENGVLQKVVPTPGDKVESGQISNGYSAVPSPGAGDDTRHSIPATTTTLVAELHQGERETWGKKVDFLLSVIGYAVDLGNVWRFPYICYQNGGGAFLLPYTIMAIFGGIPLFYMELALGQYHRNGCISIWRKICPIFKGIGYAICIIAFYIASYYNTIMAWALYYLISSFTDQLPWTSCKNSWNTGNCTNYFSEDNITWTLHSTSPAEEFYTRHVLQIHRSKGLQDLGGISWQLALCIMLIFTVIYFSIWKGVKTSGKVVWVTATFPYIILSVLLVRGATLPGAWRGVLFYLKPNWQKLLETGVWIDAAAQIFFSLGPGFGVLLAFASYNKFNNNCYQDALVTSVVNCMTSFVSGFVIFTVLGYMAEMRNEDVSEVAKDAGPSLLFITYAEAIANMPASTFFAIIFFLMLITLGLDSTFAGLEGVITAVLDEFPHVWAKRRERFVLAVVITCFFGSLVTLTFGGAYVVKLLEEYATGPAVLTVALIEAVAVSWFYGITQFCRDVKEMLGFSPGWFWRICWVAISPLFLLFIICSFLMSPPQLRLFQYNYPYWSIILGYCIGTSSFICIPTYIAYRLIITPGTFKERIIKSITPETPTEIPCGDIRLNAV

inhibition [1] [%] | inhibition [2] [%] | inhibition [3] [%] | inhibition [5] [%] | inhibition [6] [%] | inhibition [7] [%] | inhibition [8] [%] | solubility [9] | inhibition [10] [%] | inhibition (Homo sapiens) [%] | inhibition [11] [%] | inhibition [12] [%] | inhibition [13] [%] | inhibition [14] [%] | inhibition [15] [%] | Structure (SMILES) | TD50 [4] [mg/kg] | ED50 (Mus musculus) [mg/kg]
51.4 | -3.5 | 46.6 | 12.1 | 4.5 | -3.3 | 3.6 | soluble | 4.2 | 87.5 | 43.6 | 45.5 | 55.7 | 58.5 | 22.1 | Cl.NCc1ccc(OCc2cccc(OC(F)(F)F)c2)cc1 | > 30 | 
87.3 | -2.1 |  | 5.2 | -6 | -1.1 | 15.2 | soluble |  | 58.4 | 59.1 | 76.8 | 83.4 | 76.1 | 9.9 | Cl.NCc1ccc(OCc2cccc(F)c2)cc1 | > 30 | 
34.4 | -6.5 | 42.2 | 14.7 | 1.9 | -9.4 | 5.6 | soluble | -2.7 | 86.4 | 29.3 | 70.5 | 10.6 | 60.1 | -0.2 | Cl.NCc1ccc(OCc2ccc(OC(F)(F)F)cc2)cc1 | > 50 | 
49 | 19.5 | 40.2 | 15.6 | 3.8 | -2.5 | 4.7 | soluble | 5.8 | 89.8 | 38.7 | 50.7 | 31.4 | 29.3 | 94.6 | Cl.NCc1ccc(OCc2ccccc2OC(F)(F)F)cc1 |  | 20

The remaining lines, values behind:

Structure (SMILES) | inhibition [1] [%] | inhibition [2] [%] | inhibition [3] [%] | inhibition [5] [%] | inhibition [6] [%] | inhibition [7] [%] | inhibition [8] [%] | solubility [9] | inhibition [10] [%] | inhibition (Homo sapiens) [%] | inhibition [11] [%] | inhibition [12] [%] | inhibition [13] [%] | inhibition [14] [%] | inhibition [15] [%] | TD50 [4] [mg/kg] | ED50 (Mus musculus) [mg/kg]
Cl.NCc1ccc(OCc2ccc(Cl)cc2)cc1 | 40.6 | 13.7 | 52.1 | 0.3 | 10.9 | 7.6 | 12 | soluble | 16.8 | 79.2 | 45.4 | 75.7 | 53.8 | 64.7 | 24.7 | > 30 | < 100
Cl.NCc1ccc(OCc2ccc(F)cc2)cc1 | 46.5 | 7 | 40.2 | -5.8 | 12.6 | -1.9 | -2.3 | soluble | 29.7 | 67.6 | 67.7 | 48.2 | 71.3 | 59.9 | 19.5 | > 30 | < 100
Cl.NCc1ccc(OCc2ccccc2)cc1 | 55.7 | 1 | 47.6 | 7.6 | -2.5 | -6 | 11.8 | soluble | -4 | 56.6 | 56.3 | 72.2 | 49.1 | 63.6 | 27.4 | > 50 | 
Cl.NCc1ccc(OCc2ccccc2F)cc1 | 82.4 | 12.7 | 33 | 6.7 | -7.5 | -0.2 | 26.8 | soluble | 1.6 | 71.6 | 43.5 | 61.7 | 34.4 | 61.3 | 44 | > 50 | 
Cl.NCc1ccc(OCc2cccc(Cl)c2)cc1 | 39.8 | 11.9 | 81.1 | 1.4 | 13.1 | 2.9 | 50 | soluble | -7.4 | 80.5 | -1.9 | 84.1 | 76.5 | 83.9 | 79.4 | > 30 | 54

Source: ChEMBL document CHEMBL3091364, “Benzyloxybenzylammonium chlorides: Simple amine salts that display anticonvulsant activity” (Bioorg Med Chem, 2013)
